Measurements from different studies.
Compare with care: the assays were run in different laboratories.
Cell line: NCI-H460
Observed: cell growth or viability

Cc1ccc(-c2ccc(CCCN(O)C(=O)CP(=O)(O)O)cc2)cc1
IC50 (MTT; 96 h): 229 µM

O=C(O)/C=C/c1ccc(O)c(O)c1
IC50 (MTT): 3.9 µM

O=C/C(=C/Cc1ccc(O)cc1)c1ccc(O)cc1
IC50 (MTT; 24 h): 26.9 µg/mL

CC(=O)c1cccc(N=Nc2c(C(=O)O)cc(O)c(O)c2O)c1
IC50 (MTT): 9.5 µM

Cc1ccc(-c2ccc(O)cc2)c(C(=C2C=CC(=O)C=C2)c2ccc(O)cc2)c1C#Cc1ccc(O)cc1
IC50 (MTT; 48 h): 15.5 µM

COc1cc(N(C)CCN(C)C)c(NC(=O)/C=C/C(C)C)cc1Nc1nc(Nc2cnn(C)c2)c2sccc2n1
IC50 (MTT): 2.25 µM

COc1cc(CNC(=O)CCCC/C=C/C(C)C)ccc1O
IC50 (SRB): 30.7 µM

COc1ccc(C/C=C/c2ccc(O)c(OC)c2)cc1
IC50 (MTT; 24 h): 12.3 µg/mL

CC(=O)c1cccc(/N=N/c2cc(/C=C/C(=O)O)ccc2O)c1
IC50 (MTT): > 50 µM

O=C1NC(=NCc2cccs2)S/C1=C\c1ccc2ncccc2c1
IC50: > 10 µM

CC[C@@]1(O)C(=O)OCc2c1cc1n(c2=O)Cc2cc3ccccc3nc2-1
IC50 (72 h): < 0.01 µM

C=CC(=O)Nc1cc(Nc2nc(Nc3cnn(C)c3)c3sccc3n2)c(OC)cc1N(C)CCN(C)C
IC50 (MTT): > 50 µM

COc1cccc2c1C(=O)c1c(O)c3c(c(O)c1C2=O)C[C@@](O)(C(=O)CO)C[C@@H]3O[C@H]1C[C@H](N)[C@H](O)[C@H](C)O1
IC50 (SRB): 4.29 µM

C=CC(=O)Nc1cc(Nc2nc(N3CCc4sccc4C3)c3cccnc3n2)c(OC)cc1N1CCN(CC)CC1
IC50 (MTT): 0.652 µM

COc1cc(/C=C/Cc2ccc(O)c(OC)c2)cc(OC)c1
IC50 (MTT; 24 h): 16.1 µg/mL

C=CC(=O)Nc1cc(Nc2nc(N3CCc4sccc4C3)c3sccc3n2)c(OC)cc1N1CCN(C)CC1
IC50 (MTT): 0.913 µM

COc1ccc(C/C=C/c2ccc(O)cc2)cc1
IC50 (MTT; 24 h): 14.1 µg/mL

O=C(O)c1cc(O)c(O)c(O)c1
IC50 (MTT): 14.9 µM

O=c1[nH]cc(F)c(=O)[nH]1
IC50 (MTT; 72 h): 3 µM

COc1ccc(C/C=C(/CO)c2ccc(OC)cc2)cc1
IC50 (MTT; 24 h): 30.9 µg/mL

C=CC(=O)Nc1cc(Nc2nc(N3CCc4sccc4C3)c3cccnc3n2)c(OC)cc1N1CCN(CCO)CC1
IC50 (MTT): 8.03 µM

OCc1ccc2c(c1C#Cc1ccc(O)cc1)C(c1ccc(O)cc1)(c1ccc(O)cc1)c1cc(O)ccc1-2
IC50 (MTT; 48 h): > 50 µM

CCC(=O)Nc1cc(Nc2nc(N3CCc4sccc4C3)c3cccnc3n2)c(OC)cc1N1CCN(C(C)=O)CC1
IC50 (MTT): > 50 µM

OC/C(=C/Cc1ccc(O)cc1)c1ccc(O)cc1
IC50 (MTT; 24 h): 44.9 µg/mL

CC(C)C[C@H](NC(=O)[C@H](Cc1ccccc1)NC(=O)c1cnccn1)B(O)O
IC50 (ATP luminescence): 0.03 µM

C=C(Cl)C(=O)Nc1cc(Nc2nc(N3CCc4sccc4C3)c3sccc3n2)c(OC)cc1N(C)CCN(C)C
IC50 (MTT): 2.33 µM

COc1ccc(C/C=C/c2cc(OC)cc(OC)c2)cc1
IC50 (MTT; 24 h): 77.3 µg/mL

CCC(=O)Nc1cc(Nc2nc(N3CCc4sccc4C3)c3cccnc3n2)c(OC)cc1N1CCN(CC)CC1
IC50 (MTT): 1.16 µM

COc1cc2oc(-c3ccc(O)cc3)cc(=O)c2c(O)c1OC
IC50 (48 h): 26.2 µM
